In this experiment the target is T1, Calpain-2 catalytic subunit (Homo sapiens, UniProt P17655).
T1 sequence (P17655 whole entry): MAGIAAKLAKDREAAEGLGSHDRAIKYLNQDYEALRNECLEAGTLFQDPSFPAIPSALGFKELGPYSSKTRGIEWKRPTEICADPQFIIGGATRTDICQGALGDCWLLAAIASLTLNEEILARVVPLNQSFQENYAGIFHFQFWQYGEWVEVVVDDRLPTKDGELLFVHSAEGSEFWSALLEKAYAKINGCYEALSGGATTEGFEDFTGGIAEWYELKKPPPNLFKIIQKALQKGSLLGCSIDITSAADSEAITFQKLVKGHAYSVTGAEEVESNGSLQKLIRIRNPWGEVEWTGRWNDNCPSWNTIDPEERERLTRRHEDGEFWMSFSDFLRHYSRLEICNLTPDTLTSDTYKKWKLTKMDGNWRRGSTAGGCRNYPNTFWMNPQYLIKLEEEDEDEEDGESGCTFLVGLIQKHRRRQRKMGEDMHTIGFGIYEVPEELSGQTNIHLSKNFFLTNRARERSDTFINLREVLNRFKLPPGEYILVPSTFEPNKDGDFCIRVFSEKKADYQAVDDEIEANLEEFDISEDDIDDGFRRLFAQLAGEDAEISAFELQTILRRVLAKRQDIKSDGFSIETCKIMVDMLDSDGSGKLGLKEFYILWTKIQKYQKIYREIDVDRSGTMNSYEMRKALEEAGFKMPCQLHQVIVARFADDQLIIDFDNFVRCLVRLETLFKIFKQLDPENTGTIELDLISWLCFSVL
As to the kind of experiment: Compound was evaluated for the inhibition of Cysteine protease Calpain 2. The procedure, abridged: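 Calpain assay in 25 mM Tris, pH 8.0, with 10 mM CaCl₂ and 5% DMSO. Suc-Leu-AMC hydrolysis was read as initial velocity (t = 30-60 s) after a 30 s delay, at room temperature. Five or more inhibitor concentrations (not above 2 × K_obs) were used at two fixed substrate levels. Ki came from Dixon plots (1/v vs I) averaged over triplicates.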
What is called Ki is a dissociation constant, usually derived from enzyme kinetics or from competition with a known ligand. Higher therefore signals lower affinity. On to `CCNC(=O)C(=O)C(CC)NC(=O)C(CC(C)C)NC(=O)CCc1ccccc1` (stereo not given) [3-[4-Methyl-2-(3-phenyl-propionylamino)-pentanoylamino]-2-oxo-pentanoic acid ethylamide], for which the Ki turned out to be 130 nM.

Compound `CCC(NC(=O)C(CC(C)C)NC(=O)OCc1ccccc1)C(=O)C(=O)NCC(O)c1ccc(OCc2ccccc2)c(OCc2ccccc2)c1` (stereo not given) [(1-{1-[2-(3,4-Bis-benzyloxy-phenyl)-2-hydroxy-ethylaminooxalyl]-propylcarbamoyl}-3-methyl-butyl)-carbamic acid benzyl ester] showed a Ki of 100 nM.

With `CC(C)CC(NC(=O)OCc1ccccc1)C(=O)NC(Cc1ccccc1)C(=O)C(=O)NCCNC(=O)CCCC[C@@H]1SC[C@@H]2NC(=O)N[C@@H]21` (stereo partly drawn) [[1-(1-Benzyl-2-oxo-2-{2-[5-((3aR,6S,6aS)-2-oxo-hexahydro-thieno[3,4-d]imidazol-6-yl)-pentanoylamino]-ethylcarbamoyl}-ethylcarbamoyl)-3-methyl-butyl]-carbamic acid benzyl ester], the Ki was 160 nM.

For the compound `CCNC(=O)C(=O)C(CC)NC(=O)C(CC(C)C)NC(=O)c1cccnc1` (stereo not given) [N-[1-(1-Ethylaminooxalyl-propylcarbamoyl)-3-methyl-butyl]-nicotinamide], the inhibition constant (Ki) is 830 nM.

In the case of `CCC(NC(=O)C(CC(C)C)NC(=O)OCc1ccccc1)C(=O)C(=O)NCC(O)c1ccc(N(C)C)cc1` (stereo not given) [(1-{1-[2-(4-Dimethylamino-phenyl)-2-hydroxy-ethylaminooxalyl]-propylcarbamoyl}-3-methyl-butyl)-carbamic acid benzyl ester], the affinity corresponds to a Ki of 410 nM.

These data come from BindingDB's records for doi:10.1021/jm950541c (Georgia Institute of Technology, 1996).
